Where a SMILES comes first, the peptide text is derived from it.
Tests used:
Orexin receptor type 2 = biological target: T1, Orexin receptor type 2 (Homo sapiens, UniProt O43614); assay: Agonist activity at human OX2 receptor overexpressed in CHO-RD-HGA16 cells assessed as calcium mobilization after 15 mins by fluorescence assay; format: functional, cell-based
T1 sequence (O43614 whole entry): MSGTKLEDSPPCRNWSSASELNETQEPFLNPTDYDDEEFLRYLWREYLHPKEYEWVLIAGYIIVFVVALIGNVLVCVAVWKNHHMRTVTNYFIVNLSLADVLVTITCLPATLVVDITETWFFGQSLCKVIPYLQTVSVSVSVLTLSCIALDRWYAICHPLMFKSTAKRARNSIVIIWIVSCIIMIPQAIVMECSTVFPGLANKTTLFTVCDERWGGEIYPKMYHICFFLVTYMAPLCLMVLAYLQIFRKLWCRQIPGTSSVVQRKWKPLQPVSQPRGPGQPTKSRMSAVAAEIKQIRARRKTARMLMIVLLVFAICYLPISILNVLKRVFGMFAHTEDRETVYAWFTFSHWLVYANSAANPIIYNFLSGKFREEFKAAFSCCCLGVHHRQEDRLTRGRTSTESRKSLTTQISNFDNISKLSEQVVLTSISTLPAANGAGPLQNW

[1] = biological target: T2, Orexin/Hypocretin receptor type 1 (Homo sapiens, UniProt O43613); assay: Agonist activity at human OX1 receptor overexpressed in CHO-RD-HGA16 cells assessed as calcium mobilization after 15 mins by fluorescence assay; format: functional, cell-based
T2 sequence (O43613 whole entry): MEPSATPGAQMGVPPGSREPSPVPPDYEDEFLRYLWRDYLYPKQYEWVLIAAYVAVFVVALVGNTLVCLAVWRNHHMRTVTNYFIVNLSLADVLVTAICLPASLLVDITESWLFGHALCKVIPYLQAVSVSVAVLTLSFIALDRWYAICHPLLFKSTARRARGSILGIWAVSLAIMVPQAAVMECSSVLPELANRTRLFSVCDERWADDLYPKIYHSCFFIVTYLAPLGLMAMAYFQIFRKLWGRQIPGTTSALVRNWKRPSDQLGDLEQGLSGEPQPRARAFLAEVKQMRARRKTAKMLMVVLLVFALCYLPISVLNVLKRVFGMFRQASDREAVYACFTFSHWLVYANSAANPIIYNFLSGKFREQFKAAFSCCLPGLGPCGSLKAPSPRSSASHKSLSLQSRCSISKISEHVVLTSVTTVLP
Outline: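 EC50 from 8-point half-log concentration-response curves. Values are means of at least three independent experiments in duplicate, with SEM, or means of two independent duplicate experiments.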

Homo sapiens = species on record: Homo sapiens; assay: Selectivity ratio of EC50 for human OX2 receptor to EC50 for human OX1 receptor
[2] = biological target: T3, Orexin/Hypocretin receptor type 1 (Homo sapiens) (UniProt O43613); assay: Agonist activity at human OX1 receptor overexpressed in CHO-RD-HGA16 cells assessed as calcium mobilization at 10 uM after 15 mins by fluorescence assay relative to control; format: functional, cell-based
T3 sequence (whole entry): T2 sequence (O43613 whole entry)

EC50 (Orexin receptor type 2) [µM] | EC50 [1] [µM] | Ratio EC50 (Homo sapiens) | Calcium response at 10 uM relative to control [2] [%] | SMILES
1.76 | 5.7 | 0.3 | – | CC[C@H](C)[C@H](NC(=O)CNC(=O)[C@H](C)NC(=O)[C@H](C)NC(=O)[C@@H](Cc1cnc[nH]1)NC(=O)[C@H](CC(N)=O)NC(=O)CNC(=O)[C@H](C)NC(=O)CNC(=O)[C@H](Cc1cnc[nH]1)NC(=O)[C@H](CC(C)C)NC(=O)[C@H](CC(C)C)NC(=O)[C@H](CCC(=O)O)NC(=O)[C@@H](N)Cc1ccc(O)cc1)C(=O)N[C@@H](CC(C)C)C(=O)N[C@H](C(=O)N[C@@H](CC(C)C)C(N)=O)[C@@H](C)O
0.61 | 1.56 | 0.4 | – | CC[C@H](C)[C@H](NC(=O)CNC(=O)[C@H](C)NC(=O)[C@H](C)NC(=O)[C@H](Cc1cnc[nH]1)NC(=O)[C@H](CC(N)=O)NC(=O)CNC(=O)[C@H](C)NC(=O)CNC(=O)[C@@H](Cc1cnc[nH]1)NC(=O)[C@H](CC(C)C)NC(=O)[C@H](CC(C)C)NC(=O)[C@H](CCC(=O)O)NC(=O)[C@@H](N)Cc1ccc(O)cc1)C(=O)N[C@@H](CC(C)C)C(=O)N[C@H](C(=O)N[C@@H](CC(C)C)C(N)=O)[C@@H](C)O
1.44 | 0.422 | 3.4 | – | CC[C@H](C)[C@H](NC(=O)CNC(=O)[C@H](C)NC(=O)[C@H](C)NC(=O)[C@H](Cc1cnc[nH]1)NC(=O)[C@H](CC(N)=O)NC(=O)CNC(=O)[C@H](C)NC(=O)[C@H](C)NC(=O)[C@H](Cc1cnc[nH]1)NC(=O)[C@H](CC(C)C)NC(=O)[C@H](CC(C)C)NC(=O)[C@H](CCC(=O)O)NC(=O)[C@@H](N)Cc1ccc(O)cc1)C(=O)N[C@@H](CC(C)C)C(=O)N[C@H](C(=O)N[C@@H](CC(C)C)C(N)=O)[C@@H](C)O (H-YELLHAAGNHAAGILTL-NH2)
1.91 | 0.493 | 3.9 | – | CC[C@H](C)[C@H](NC(=O)CNC(=O)[C@H](C)NC(=O)[C@H](C)NC(=O)[C@H](Cc1cnc[nH]1)NC(=O)[C@H](CC(N)=O)NC(=O)CNC(=O)[C@H](C)NC(=O)CNC(=O)[C@H](C)NC(=O)[C@H](CC(C)C)NC(=O)[C@H](CC(C)C)NC(=O)[C@H](CCC(=O)O)NC(=O)[C@@H](N)Cc1ccc(O)cc1)C(=O)N[C@@H](CC(C)C)C(=O)N[C@H](C(=O)N[C@@H](CC(C)C)C(N)=O)[C@@H](C)O (H-YELLAGAGNHAAGILTL-NH2)
2.32 | 3.07 | 0.8 | – | CC[C@H](C)[C@H](NC(=O)CNC(=O)[C@H](C)NC(=O)[C@H](C)NC(=O)[C@H](Cc1cnc[nH]1)NC(=O)[C@H](C)NC(=O)CNC(=O)[C@H](C)NC(=O)CNC(=O)[C@H](Cc1cnc[nH]1)NC(=O)[C@H](CC(C)C)NC(=O)[C@H](CC(C)C)NC(=O)[C@H](CCC(=O)O)NC(=O)[C@@H](N)Cc1ccc(O)cc1)C(=O)N[C@@H](CC(C)C)C(=O)N[C@H](C(=O)N[C@@H](CC(C)C)C(N)=O)[C@@H](C)O (H-YELLHGAGAHAAGILTL-NH2)
0.263 | 0.526 | 0.5 | – | CC[C@H](C)[C@H](NC(=O)CNC(=O)[C@H](C)NC(=O)[C@H](C)NC(=O)[C@H](Cc1cnc[nH]1)NC(=O)[C@H](CC(N)=O)NC(=O)CNC(=O)[C@H](C)NC(=O)CNC(=O)[C@H](Cc1cnc[nH]1)NC(=O)[C@H](CC(C)C)NC(=O)[C@@H](CC(C)C)NC(=O)[C@H](CCC(=O)O)NC(=O)[C@@H](N)Cc1ccc(O)cc1)C(=O)N[C@@H](CC(C)C)C(=O)N[C@H](C(=O)N[C@@H](CC(C)C)C(N)=O)[C@@H](C)O
0.0993 | 0.144 | 0.7 | – | CC[C@H](C)[C@H](NC(=O)CNC(=O)[C@H](C)NC(=O)[C@H](C)NC(=O)[C@H](Cc1cnc[nH]1)NC(=O)[C@H](CC(N)=O)NC(=O)CNC(=O)[C@H](CO)NC(=O)[C@H](C)NC(=O)[C@H](CCC(N)=O)NC(=O)[C@H](CC(C)C)NC(=O)[C@H](CC(C)C)NC(=O)[C@H](CCCNC(=N)N)NC(=O)[C@H](CCC(N)=O)NC(=O)[C@H](CC(C)C)NC(=O)[C@@H](N)CCCNC(=N)N)C(=O)N[C@@H](CC(C)C)C(=O)N[C@H](C(=O)N[C@@H](CCSC)C(N)=O)[C@@H](C)O (H-RLQRLLQASGNHAAGILTM-NH2)
1.25 | 1.9 | 0.7 | – | CC[C@H](C)[C@H](NC(=O)CNC(=O)[C@H](C)NC(=O)[C@@H](C)NC(=O)[C@H](Cc1cnc[nH]1)NC(=O)[C@H](CC(N)=O)NC(=O)CNC(=O)[C@H](C)NC(=O)CNC(=O)[C@H](Cc1cnc[nH]1)NC(=O)[C@H](CC(C)C)NC(=O)[C@H](CC(C)C)NC(=O)[C@H](CCC(=O)O)NC(=O)[C@@H](N)Cc1ccc(O)cc1)C(=O)N[C@@H](CC(C)C)C(=O)N[C@H](C(=O)N[C@@H](CC(C)C)C(N)=O)[C@@H](C)O
0.439 | 0.0789 | 5.6 | – | CC[C@H](C)[C@H](NC(=O)CNC(=O)[C@H](C)NC(=O)[C@H](C)NC(=O)[C@H](Cc1cnc[nH]1)NC(=O)[C@H](CC(N)=O)NC(=O)CNC(=O)[C@H](C)NC(=O)CNC(=O)[C@H](Cc1cnc[nH]1)NC(=O)[C@H](CC(C)C)NC(=O)[C@H](CC(C)C)NC(=O)[C@H](C)NC(=O)[C@@H](N)Cc1ccc(O)cc1)C(=O)N[C@@H](CC(C)C)C(=O)N[C@H](C(=O)N[C@@H](CC(C)C)C(N)=O)[C@@H](C)O (H-YALLHGAGNHAAGILTL-NH2)
1.61 | 1.13 | 1.4 | – | CC[C@H](C)[C@H](NC(=O)CNC(=O)[C@H](C)NC(=O)[C@H](C)NC(=O)[C@H](Cc1cnc[nH]1)NC(=O)[C@H](CC(N)=O)NC(=O)CNC(=O)[C@H](C)NC(=O)CNC(=O)[C@H](Cc1cnc[nH]1)NC(=O)[C@@H]1CCCN1C(=O)[C@H](CC(C)C)NC(=O)[C@H](CCC(=O)O)NC(=O)[C@@H](N)Cc1ccc(O)cc1)C(=O)N[C@@H](CC(C)C)C(=O)N[C@H](C(=O)N[C@@H](CC(C)C)C(N)=O)[C@@H](C)O (H-YELPHGAGNHAAGILTL-NH2)
7.85 | 3.23 | 2.4 | – | CC[C@H](C)[C@H](NC(=O)CNC(=O)[C@H](C)NC(=O)[C@H](C)NC(=O)[C@H](Cc1cnc[nH]1)NC(=O)[C@H](CC(N)=O)NC(=O)CNC(=O)[C@H](C)NC(=O)CNC(=O)[C@H](Cc1cnc[nH]1)NC(=O)[C@H](C)NC(=O)[C@H](CC(C)C)NC(=O)[C@H](CCC(=O)O)NC(=O)[C@@H](N)Cc1ccc(O)cc1)C(=O)N[C@@H](CC(C)C)C(=O)N[C@H](C(=O)N[C@@H](CC(C)C)C(N)=O)[C@@H](C)O (H-YELAHGAGNHAAGILTL-NH2)
4.82 | 1.91 | 2.5 | – | CC[C@H](C)[C@H](NC(=O)CNC(=O)[C@H](C)NC(=O)[C@H](C)NC(=O)[C@H](Cc1cnc[nH]1)NC(=O)[C@H](CC(N)=O)NC(=O)CNC(=O)[C@H](C)NC(=O)CNC(=O)[C@H](Cc1cnc[nH]1)NC(=O)[C@H](CC(C)C)NC(=O)[C@H](CC(C)C)NC(=O)[C@H](CCC(=O)O)NC(=O)[C@H](C)N)C(=O)N[C@@H](CC(C)C)C(=O)N[C@H](C(=O)N[C@@H](CC(C)C)C(N)=O)[C@@H](C)O (H-AELLHGAGNHAAGILTL-NH2)
– | – | – | < 50 | CC[C@H](C)[C@H](NC(=O)CNC(=O)[C@H](C)NC(=O)[C@H](C)NC(=O)[C@H](Cc1cnc[nH]1)NC(=O)[C@H](CC(N)=O)NC(=O)CNC(=O)[C@H](C)NC(=O)CNC(=O)[C@@H](N)Cc1cnc[nH]1)C(=O)N[C@@H](CC(C)C)C(=O)N[C@H](C(=O)N[C@@H](CC(C)C)C(N)=O)[C@@H](C)O (H-HGAGNHAAGILTL-NH2)
3.22 | 1.36 | 2.4 | – | CC[C@H](C)[C@H](NC(=O)CNC(=O)[C@H](C)NC(=O)[C@H](C)NC(=O)[C@H](Cc1cnc[nH]1)NC(=O)[C@H](CC(N)=O)NC(=O)CNC(=O)[C@H](C)NC(=O)CNC(=O)[C@H](Cc1cnc[nH]1)NC(=O)[C@H](CC(C)C)NC(=O)[C@H](CC(C)C)NC(=O)[C@H](CCC(=O)O)NC(=O)[C@H](N)Cc1ccc(O)cc1)C(=O)N[C@@H](CC(C)C)C(=O)N[C@H](C(=O)N[C@@H](CC(C)C)C(N)=O)[C@@H](C)O
2.14 | 0.739 | 2.9 | – | CC[C@H](C)[C@H](NC(=O)CNC(=O)[C@H](C)NC(=O)[C@H](C)NC(=O)[C@H](Cc1cnc[nH]1)NC(=O)[C@H](CC(N)=O)NC(=O)CNC(=O)[C@H](C)NC(=O)CNC(=O)[C@H](Cc1cnc[nH]1)NC(=O)[C@H](CC(C)C)NC(=O)[C@H](CC(C)C)NC(=O)[C@@H](CCC(=O)O)NC(=O)[C@@H](N)Cc1ccc(O)cc1)C(=O)N[C@@H](CC(C)C)C(=O)N[C@H](C(=O)N[C@@H](CC(C)C)C(N)=O)[C@@H](C)O

Reference: ChEMBL document CHEMBL3102805, “Truncated Orexin Peptides: Structure-Activity Relationship Studies” (ACS Med Chem Lett, 2013)
